Activity calls are given as the source filed them. The rule behind the calls is not given here.
What was measured:
H9c2 = test: Cytotoxicity against 7 mW/cm'2 irradiated rat H9c2 cells at 5 uM measured after 20 mins by spectrophotometric method; type: cell-based; conditions: h9c2, 20 min
Outline: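 Human fibroblasts or rat H9c2 cardiomyocytes kept 20 min at room temperature in PBS, either in the dark or irradiated at λexc 400 nm, 7 mW/cm2, with or without 5 μM test agent. Cytotoxicity measured in triplicate; means ± SD, n = 3.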

[1] = biological target: T1, Broad substrate specificity ATP-binding cassette transporter ABCG2 (Homo sapiens, UniProt Q9UNQ0); test: Inhibition of BCRP in 7 mW/cm'2 irradiated human M14 cells assessed as nitration of tyrosine in BCRP at 5 uM measured after 20 mins by immunoblotting
T1 sequence (Q9UNQ0 whole entry): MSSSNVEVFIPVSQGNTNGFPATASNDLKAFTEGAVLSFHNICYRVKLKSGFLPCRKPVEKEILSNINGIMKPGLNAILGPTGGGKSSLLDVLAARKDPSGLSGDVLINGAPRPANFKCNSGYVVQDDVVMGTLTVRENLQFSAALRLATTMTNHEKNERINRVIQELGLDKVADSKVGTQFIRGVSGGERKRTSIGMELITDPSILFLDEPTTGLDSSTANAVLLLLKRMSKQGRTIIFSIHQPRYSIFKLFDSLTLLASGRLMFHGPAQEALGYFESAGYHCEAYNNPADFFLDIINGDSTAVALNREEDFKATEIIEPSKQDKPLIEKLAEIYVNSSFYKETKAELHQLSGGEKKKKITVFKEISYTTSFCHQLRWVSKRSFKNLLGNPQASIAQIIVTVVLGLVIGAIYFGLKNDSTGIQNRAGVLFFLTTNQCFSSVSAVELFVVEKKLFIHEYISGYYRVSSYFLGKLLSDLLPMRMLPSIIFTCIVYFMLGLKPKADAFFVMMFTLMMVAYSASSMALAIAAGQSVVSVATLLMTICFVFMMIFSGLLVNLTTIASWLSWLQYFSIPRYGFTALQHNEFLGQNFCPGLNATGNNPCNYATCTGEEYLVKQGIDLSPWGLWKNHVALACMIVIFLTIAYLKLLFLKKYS
Outline: (§1)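 M14 melanoma cells held 20 min at room temperature in PBS under 400 nm light (7 mW/cm2) with 5 μM compound, alone or with equimolar doxorubicin. Nitrated ABC transporters (Pgp, MRP1, MRP4, BCRP) detected by immunoblot.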

[2] = biological target: T2, ATP-binding cassette sub-family C member 4 (Homo sapiens, UniProt O15439); test: Inhibition of MRP4 in 7 mW/cm'2 irradiated human M14 cells assessed as nitration of tyrosine in MRP4 at 5 uM measured after 20 mins in presence of doxorubicin by immunoblotting; outline: as §1
T2 sequence (O15439 whole entry): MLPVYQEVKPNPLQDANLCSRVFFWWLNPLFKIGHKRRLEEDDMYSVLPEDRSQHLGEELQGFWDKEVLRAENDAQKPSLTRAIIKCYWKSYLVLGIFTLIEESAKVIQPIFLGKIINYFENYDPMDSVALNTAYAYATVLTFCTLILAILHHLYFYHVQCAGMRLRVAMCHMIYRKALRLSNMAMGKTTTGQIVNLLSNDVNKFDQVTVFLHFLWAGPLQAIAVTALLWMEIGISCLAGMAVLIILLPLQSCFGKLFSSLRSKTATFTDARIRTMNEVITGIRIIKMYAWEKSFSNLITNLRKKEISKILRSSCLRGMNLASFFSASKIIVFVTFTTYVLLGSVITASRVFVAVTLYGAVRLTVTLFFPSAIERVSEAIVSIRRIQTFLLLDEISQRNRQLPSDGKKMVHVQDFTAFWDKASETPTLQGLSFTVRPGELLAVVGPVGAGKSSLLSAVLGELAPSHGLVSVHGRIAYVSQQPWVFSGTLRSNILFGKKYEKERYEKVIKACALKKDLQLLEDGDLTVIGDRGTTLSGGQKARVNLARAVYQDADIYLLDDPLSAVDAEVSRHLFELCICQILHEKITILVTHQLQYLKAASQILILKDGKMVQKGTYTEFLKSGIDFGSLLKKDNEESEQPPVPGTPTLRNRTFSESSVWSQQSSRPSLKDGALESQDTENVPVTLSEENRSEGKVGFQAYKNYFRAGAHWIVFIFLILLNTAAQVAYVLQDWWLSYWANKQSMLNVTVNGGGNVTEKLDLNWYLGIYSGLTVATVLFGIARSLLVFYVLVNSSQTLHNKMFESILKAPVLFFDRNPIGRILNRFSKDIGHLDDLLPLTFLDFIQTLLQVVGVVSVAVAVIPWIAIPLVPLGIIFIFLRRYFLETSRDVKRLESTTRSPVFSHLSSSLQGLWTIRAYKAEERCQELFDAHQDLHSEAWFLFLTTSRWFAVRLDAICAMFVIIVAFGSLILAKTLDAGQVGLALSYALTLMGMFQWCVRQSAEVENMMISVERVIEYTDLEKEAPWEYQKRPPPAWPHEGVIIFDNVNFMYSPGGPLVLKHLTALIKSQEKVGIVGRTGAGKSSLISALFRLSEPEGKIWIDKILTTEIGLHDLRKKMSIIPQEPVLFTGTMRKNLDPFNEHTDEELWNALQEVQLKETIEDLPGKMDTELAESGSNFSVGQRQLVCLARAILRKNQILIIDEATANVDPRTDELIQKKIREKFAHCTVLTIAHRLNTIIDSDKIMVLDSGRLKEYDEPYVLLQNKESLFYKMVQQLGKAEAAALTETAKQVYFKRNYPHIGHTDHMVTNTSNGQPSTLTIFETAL

[3] = biological target: T1, Broad substrate specificity ATP-binding cassette transporter ABCG2; test: Inhibition of BCRP in 7 mW/cm'2 irradiated human M14 cells assessed as reduction in BCRP ATPase activity at 5 uM measured after 20 mins by spectrophotometric method
Outline: (§2)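 M14 melanoma cells held 20 min at room temperature in PBS under 400 nm light (7 mW/cm2) with 5 μM compound, alone or with equimolar doxorubicin. Transporter ATPase activity then measured; n = 3.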

[4] = biological target: T1, Broad substrate specificity ATP-binding cassette transporter ABCG2; test: Inhibition of BCRP in 7 mW/cm'2 irradiated human M14 cells assessed as reduction in ATPase activity at 5 uM measured after 20 mins in presence of doxorubicin by immunoblotting; outline: as §2
Homo sapiens = organism: Homo sapiens; test: […] in 7 mW/cm'2 irradiated human M14 cells assessed as increase in LDH release at 5 uM measured after 20 mins by spectrophotometric method
[5] = Induction of NO release in pH 7.4 PBS irradiated with 7 mW/cm2 light at 10 uM after 0.5 hrs in presence of calf thymus DNA by amperometric detection assay
Outline: (§3)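 NO release recorded during alternating light (λexc 405 nm) and dark cycles. Solution at 10 μM in PBS (pH 7.4, 10 mM, 3% DMSO), with or without 18 μM ct-DNA.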

[6] = Solubility of the compound in PBS with 3% DMSO; type: physicochemical; conditions: buffer
[7] = Induction of NO release in pH 7.4 PBS irradiated with 7 mW/cm2 light at 10 uM after 0.5 hrs by amperometric detection assay; outline: as §3

Row | Structure (SMILES) | Activity (H9c2) | inhibition (INH) [1] | inhibition (INH) [2] | inhibition (INH) [3] | inhibition (INH) [4] | inhibition (Homo sapiens) | Activity [5] | solubility [6] | Activity [7]
1 | NCCCNc1ccc([N+](=O)[O-])c(C(F)(F)F)c1 | Non-Toxic | Active | Active | Active | Active |  |  |  | 
2 | COc1cccc2c1C(=O)c1c(O)c3c(c(O)c1C2=O)C[C@@](O)(C(=O)COC(=O)c1ccc(C(=O)NCCCNc2ccc([N+](=O)[O-])c(C(F)(F)F)c2)cc1)C[C@@H]3O[C@H]1C[C@H](N)[C@H](O)[C@H](C)O1.Cl | Non-Toxic | Active |  | Active |  | Active | Active | Soluble | Active

From ChEMBL document CHEMBL4000256, “Light-Regulated NO Release as a Novel Strategy To Overcome Doxorubicin Multidrug Resistance” (ACS Med Chem Lett, 2017)
